# Entries after “also recorded” stand apart in the source; their conditions may differ.
# Columns and labels:
# [1] = tested on: rat bleomycin model; test: rat bleomycin model of lung fibrosis; assay type: in vivo; details: 60 mg/kg daily oral
# Outline: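 Male CD rats, 6–8 weeks old, given intratracheal bleomycin sulphate 0.9 U/kg or saline 1 mL/kg under isoflurane on day 0. Test compound 60 mg/kg, or water vehicle, by daily oral gavage on days 0–13. Day 14: Giemsa-stained lung sections counted for MCs per lung area. H&E and Masson's trichrome images analysed for parenchymal tissue density (HDFm). Collagen proportion by trichrome image analysis, 5 sections/animal. n=5–9/group; Kruskal-Wallis.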
# [2] = read-out: maximum plasma concentration achieved at steady state (cmax); 150 mg twice daily dosing; cited from earlier work
# [3] = biological target: ckit (Homo sapiens, UniProt P10721); test: rhSCF-mediated ckit phosphorylation in CBMCs; assay type: cell-based; details: 4 nM rhSCF, 10 min stimulation
# Chain of ckit (P10721 26-976): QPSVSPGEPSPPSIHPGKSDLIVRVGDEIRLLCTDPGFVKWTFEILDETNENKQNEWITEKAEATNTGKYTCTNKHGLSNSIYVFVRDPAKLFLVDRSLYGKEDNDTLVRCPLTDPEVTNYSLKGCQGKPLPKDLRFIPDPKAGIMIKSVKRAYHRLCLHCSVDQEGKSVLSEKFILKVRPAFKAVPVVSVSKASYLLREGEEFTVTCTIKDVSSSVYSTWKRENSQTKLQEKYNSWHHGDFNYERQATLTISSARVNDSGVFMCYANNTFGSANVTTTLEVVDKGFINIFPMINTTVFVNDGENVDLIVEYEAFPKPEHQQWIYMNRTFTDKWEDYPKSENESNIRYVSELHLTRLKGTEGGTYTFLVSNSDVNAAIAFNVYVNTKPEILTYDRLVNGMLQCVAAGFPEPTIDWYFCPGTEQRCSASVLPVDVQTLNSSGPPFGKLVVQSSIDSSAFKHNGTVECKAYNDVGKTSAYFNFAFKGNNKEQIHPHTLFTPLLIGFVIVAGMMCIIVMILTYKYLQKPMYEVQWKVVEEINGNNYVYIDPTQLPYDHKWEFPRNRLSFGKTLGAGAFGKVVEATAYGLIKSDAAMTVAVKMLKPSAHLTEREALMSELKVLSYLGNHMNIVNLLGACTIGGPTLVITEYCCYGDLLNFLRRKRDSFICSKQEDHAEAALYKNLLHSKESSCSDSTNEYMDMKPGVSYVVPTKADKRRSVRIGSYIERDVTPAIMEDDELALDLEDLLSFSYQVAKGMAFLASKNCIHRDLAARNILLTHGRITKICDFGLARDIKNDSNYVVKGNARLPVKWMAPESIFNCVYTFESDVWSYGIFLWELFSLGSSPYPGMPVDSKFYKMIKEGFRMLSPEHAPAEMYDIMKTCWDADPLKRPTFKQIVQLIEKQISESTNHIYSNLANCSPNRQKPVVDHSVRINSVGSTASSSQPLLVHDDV
# [4] = tested on: CCL2 release from CBMCs; test: rhSCF-induced CCL2 release from MCs; assay type: cell-based; details: Homo sapiens, 72 h, read-out: IC50, inhibition of CCL2 release
# Outline: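 CBMCs stimulated 3 days with 4 nM rhSCF together with test compound, DMSO vehicle, anti-SCF pAb (positive control) or goat IgG isotype. CCL2 in culture supernatants quantified by MesoScale Discovery electrochemiluminescence. Mean (SE) of 3 separate experiments.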
# [5] = tested on: CBMCs co-cultured with NHLFs; test: CBMC:NHLF co-culture, fibroblast-mediated MC survival and fibroblast numbers; assay type: cell-based, human; details: 10 nM, day 14
# Outline: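 CBMCs and normal human lung fibroblasts were cultured alone or co-cultured at 1:1 for up to 21 days. Media lacked SCF and IL-6 and held test compound, DMSO vehicle, anti-SCF (67 nM) or goat IgG isotype (67 nM). At each time point, viability dye plus anti-ckit APC staining; viable ckit+ (MC) and ckit− (fibroblast) cells counted in a fixed volume by flow cytometry. Day-14 % inhibition vs isotype/vehicle; 3 experiments, 2 MC donors.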
# [6] = tested on: normal human lung fibroblasts (NHLFs); test: bFGF-induced fibroblast proliferation; assay type: cell-based; details: 100pM bFGF, 48 hours
# Outline: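 Normal human lung fibroblasts stimulated 48 h with recombinant human bFGF (100pM) plus test compound or DMSO vehicle. Proliferation measured by 3H-thymidine incorporation (counts per minute). Mean (SE) of three separate experiments.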
# [7] = tested on: cord blood-derived mast cells (CBMCs); test: recombinant SCF-mediated CBMC survival; assay type: cell-based, human; details: 4 nM rhSCF, 7 days
# Outline: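 Cord blood–derived MCs, differentiated from CD133+ precursors, cultured 7 days with 4 nM rhSCF plus test compound or DMSO vehicle. Then stained with viability dye and anti-ckit APC; viable ckit-positive MCs in a fixed volume counted by flow cytometry and compared with control. Mean (SE) of three separate experiments.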
SMILES,"effect on bleomycin-induced increase in lung MCs (number per area lung) ([1]; day 0-13, read-out day 14, 60 mg/kg)",effect on collagen (col1a1) mRNA expression in lung ([1]; day 14),effect on fibronectin (fn1) mRNA expression in lung ([1]; day 14),"effect on collagen content by Masson's trichrome (MTC) ([1]; day 14, 60 mg/kg)","effect on histamine levels in lung homogenates ([1]; day 14, 60 mg/kg)","effect on lung hydroxyproline levels ([1]; day 14, 60 mg/kg)","effect on high tissue density frequency (HDFm) in lung parenchyma ([1]; day 14, vs bleomycin vehicle control, 60 mg/kg)",Cmax [2],extent of inhibition of ckit phosphorylation (in words) [3],IC50 [4],effect on fibroblast-mediated MC survival (in words) [5],effect on bFGF-mediated fibroblast proliferation (in words) [6],effect on rhSCF-mediated MC survival (in words) [7]
COC(=O)c1ccc2c(c1)NC(=O)/C2=C(\Nc1ccc(N(C)C(=O)CN2CCN(C)CC2)cc1)c1ccccc1 [nintedanib],ablated; also recorded: inhibited,no significant effect,no significant effect,trend towards decreased collagen; also recorded: not statistically significant,"reduction in the levels of histamine in lung homogenates, although this did not reach statistical significance",no significant effect,significantly decreased; also recorded: inhibited,70 nM,fully inhibited,12.2 nM,inhibited survival,,
Cc1ccc(=O)n(-c2ccccc2)c1 [pirfenidone],,,,,,,,,,,,no impact,no impact

# Reference: article PMC7476277 (Thorax, 2020)
